Assay results as given in publication PMC6745485 (Heliyon, 2019).
“And” between values parts separate entries of the source, which are not always exact repeats. Identical values can stand only once. “Also recorded” adds a separate entry of the source.

Legend:
[1] = molecular target: T1, rat CAR (Rattus norvegicus, UniProt Q9QUS1); assay: Rat CAR reporter gene assay in COS-1 cells; assay type: cell-based; conditions: for Agonistic activity REC20 CAR: concentration showing 20% of the agonistic activity of 30 μM artemisinin; for Agonistic activity REC20 CAR / Inverse agonistic activity RIC20 CAR: ±SD; for Inverse agonistic activity RIC20 CAR: concentration showing 80% of the activity of the vehicle control; for CAR agonistic activity (in words) / CAR inverse agonistic activity (in words): up to 30 μM
T1 sequence (Q9QUS1 1-358): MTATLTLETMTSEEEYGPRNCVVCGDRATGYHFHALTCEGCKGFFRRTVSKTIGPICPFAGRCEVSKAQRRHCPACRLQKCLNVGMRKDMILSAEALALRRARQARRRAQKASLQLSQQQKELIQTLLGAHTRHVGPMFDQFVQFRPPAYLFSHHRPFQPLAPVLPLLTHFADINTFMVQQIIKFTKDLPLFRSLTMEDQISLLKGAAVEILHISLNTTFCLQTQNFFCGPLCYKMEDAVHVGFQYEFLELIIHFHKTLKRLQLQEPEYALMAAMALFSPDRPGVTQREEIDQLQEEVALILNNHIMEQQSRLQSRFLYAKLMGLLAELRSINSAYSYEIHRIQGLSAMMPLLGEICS

[2] = molecular target: T2, rat PPARα (Rattus norvegicus, UniProt P37230); assay: Rat PPARα reporter gene assay in COS-1 cells; assay type: cell-based; conditions: for Agonistic activity REC20 PPARα: concentration showing 20% of the agonistic activity of 30 μM BZF, ±SD; for PPARα agonistic activity (in words): up to 30 μM
T2 sequence (P37230 1-468): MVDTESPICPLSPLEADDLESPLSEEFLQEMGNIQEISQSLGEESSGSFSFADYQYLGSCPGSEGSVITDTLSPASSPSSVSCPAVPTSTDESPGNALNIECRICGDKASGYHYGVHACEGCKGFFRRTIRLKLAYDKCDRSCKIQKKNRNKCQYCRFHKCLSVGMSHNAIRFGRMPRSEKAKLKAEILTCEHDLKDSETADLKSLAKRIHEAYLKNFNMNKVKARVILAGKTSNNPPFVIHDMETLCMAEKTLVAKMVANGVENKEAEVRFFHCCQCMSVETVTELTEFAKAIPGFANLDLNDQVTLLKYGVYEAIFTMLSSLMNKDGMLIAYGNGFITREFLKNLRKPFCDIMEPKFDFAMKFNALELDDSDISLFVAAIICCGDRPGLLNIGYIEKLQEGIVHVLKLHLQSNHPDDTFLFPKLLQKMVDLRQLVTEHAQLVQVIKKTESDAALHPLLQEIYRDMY

[3] = molecular target: T3, rat PXR (Rattus norvegicus, UniProt Q9R1A7); assay: Rat PXR reporter gene assay in COS-1 cells; assay type: cell-based; conditions: for Agonistic activity REC20 PXR: concentration showing 20% of the agonistic activity of 1 μM PCN, ±SD; for PXR agonistic activity (in words): up to 30 μM
T3 sequence (Q9R1A7 1-431): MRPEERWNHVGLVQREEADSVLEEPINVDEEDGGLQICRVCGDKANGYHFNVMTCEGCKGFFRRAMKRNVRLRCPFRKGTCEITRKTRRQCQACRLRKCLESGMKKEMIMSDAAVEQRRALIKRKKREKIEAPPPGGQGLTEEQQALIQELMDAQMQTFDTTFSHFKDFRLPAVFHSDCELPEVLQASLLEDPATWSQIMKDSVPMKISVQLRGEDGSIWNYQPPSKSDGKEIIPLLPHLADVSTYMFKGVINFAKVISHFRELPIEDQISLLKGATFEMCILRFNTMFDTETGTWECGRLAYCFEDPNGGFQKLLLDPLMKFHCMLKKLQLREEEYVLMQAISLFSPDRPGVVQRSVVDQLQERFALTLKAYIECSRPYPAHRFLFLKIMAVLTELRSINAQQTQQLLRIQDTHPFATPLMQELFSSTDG
Summary of the method: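 COS-1 cells (1×10^4/well) co-transfected with rat PXR expression, reporter and Renilla control plasmids via jetPEI. After 24 h, test compound or 0.1% DMSO added in serum-free D-MEM for 24 h. Dual-luciferase read-out, firefly normalized to Renilla, fold vs vehicle. REC20: concentration reaching 20% of 1 μM PCN activity. Mean ± SD, ≥3 experiments in duplicate; Dunnett's test.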

[4] = molecular target: T3, rat PXR; assay type: cell-based; conditions: microsomes of PB- and MC-treated rats, NADPH, vs boiled microsomes
Summary of the method: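 Test compound (1 μmol) incubated 30 min at 37 °C in 0.1 M K,Na-phosphate pH 7.4. Mix held an NADPH-generating system and liver microsomes (60 mg protein) from male SD rats given PB 80 mg/kg i.p. plus MC 25 mg/kg p.o. daily for 3 d. Boiled microsomes were the control. Ethyl acetate extract went into DMSO and onto transfected COS-1 cells for 24 h. Normalized firefly/Renilla fold vs vehicle; n=3, t-test.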

[5] = test system: human CAR; conditions: ref Baldwin and Roling (2009); cited from earlier work
[6] = test system: mouse CAR; conditions: ref Baldwin and Roling (2009); cited from earlier work
[7] = molecular target: T1, rat CAR; conditions: ref Omiecinski et al., 2011a; cited from earlier work

SMILES	Agonistic activity REC20 CAR [1]	Agonistic activity REC20 PPARα [2]	Agonistic activity REC20 PXR [3]	Inverse agonistic activity RIC20 CAR [1]	CAR agonistic activity (in words) [1]	Change of PXR activity upon incubation with rat liver microsomes [4]	PXR agonistic activity (in words) [3]	CAR inverse agonistic activity (in words) [1]	further results
C[C@@H]1CC[C@H]2[C@@H](C)C(=O)O[C@@H]3O[C@@]4(C)CC[C@@H]1[C@]32OO4 [artemisinin, reference compound]	2.53 ± 4.02 µM	–	–	–	–	–	–	–	CAR luciferase activity, fold ([1]; 30 μM): 1.9 fold
CC(C)(Oc1ccc(CCNC(=O)c2ccc(Cl)cc2)cc1)C(=O)O [BZF, bezafibrate, reference compound]	–	3.68 ± 0.0944 µM	–	–	–	–	–	–	PPARα luciferase activity, fold ([2]; 30 μM): 2.4 fold
CC1(C)[C@H](C=C(Cl)Cl)[C@H]1C(=O)OCc1cccc(Oc2ccccc2)c1 [trans-permethrin]	4.19 µM and 4.19 ± 3.26 µM	- ^c (No effect (REC20 > 30 μM))	0.674 ± 0.0526 µM	- ^c (No effect (REC20 > 30 μM))	showed CAR agonistic activity at higher concentrations; also recorded: weak CAR agonistic activity	decreased	–	–	PXR activity, fold compared with the control ([3]; 1 μM or lower): about 2 fold; PXR activity, fold compared with the control ([3]; concentration range 1–30 μM): about 3 fold
O=Cc1cccc(Oc2ccccc2)c1 [PBAld, 3-phenoxybenzaldehyde]	- ^c (No effect (REC20 > 30 μM))	- ^c (No effect (REC20 > 30 μM))	- ^c (No effect (REC20 > 30 μM))	- ^c (No effect (REC20 > 30 μM))	did not show CAR agonistic or inverse agonistic activity	–	inactive	did not show CAR agonistic or inverse agonistic activity	PPARα agonistic activity (in words) [2]: weak activity; also recorded: more active PPARα agonists than the parent compounds
CC(C)=C[C@@H]1[C@@H](C(=O)OCc2coc(Cc3ccccc3)c2)C1(C)C [bioresmethrin]	- ^c (No effect (REC20 > 30 μM))	- ^c (No effect (REC20 > 30 μM))	1.92 ± 0.724 µM	- ^c (No effect (REC20 > 30 μM))	–	slightly decreased	relatively weak activities	showed CAR inverse agonistic activity	–
CC1(C)[C@H](C(=O)OCc2cccc(Oc3ccccc3)c2)[C@@H]1C=C(Cl)Cl [cis-permethrin]	- ^c (No effect (REC20 > 30 μM))	- ^c (No effect (REC20 > 30 μM))	0.329 ± 0.0472 µM	- ^c (No effect (REC20 > 30 μM))	showed CAR agonistic activity at higher concentrations; also recorded: weak CAR agonistic activity	decreased	–	–	PXR activity, fold compared with the control ([3]; concentration range 1–30 μM): about 3 fold
CC(=O)[C@H]1[C@H](C#N)C[C@H]2[C@@H]3CC=C4C[C@@H](O)CC[C@]4(C)[C@H]3CC[C@@]21C [PCN, 5-Pregnen-3β-ol-20-one-16α-carbonitrile, reference compound]	–	–	0.0887 ± 0.0118 µM	–	–	–	–	–	PXR luciferase activity, fold compared to DMSO-treated cells ([3]; 1 μM): 3.2 fold
CC1(C)C(C=C(Cl)Cl)C1C(=O)OC(C#N)c1cccc(Oc2ccccc2)c1 (stereo not drawn) [cypermethrin]	- ^c (No effect (REC20 > 30 μM))	- ^c (No effect (REC20 > 30 μM))	0.468 ± 0.0267 µM	- ^c (No effect (REC20 > 30 μM))	–	–	–	–	PXR activity, fold compared with the control ([3]; 1 μM or lower): about 2 fold; PXR activity, fold compared with the control ([3]; concentration range 1–30 μM): about 3 fold; Human CAR agonistic activity [5]: agonists; Mouse CAR agonistic activity [6]: agonists
C=CCC1=C(C)C(OC(=O)C2C(C=C(C)C)C2(C)C)CC1=O (stereo not drawn) [allethrin]	- ^c (No effect (REC20 > 30 μM))	- ^c (No effect (REC20 > 30 μM))	0.668 ± 0.129 µM	- ^c (No effect (REC20 > 30 μM))	–	slightly decreased	–	–	PXR activity, fold compared with the control ([3]; 1 μM or lower): about 2 fold; PXR activity, fold compared with the control ([3]; concentration range 1–30 μM): about 3 fold
Clc1cnc(Oc2ccc(Oc3ncc(Cl)cc3Cl)cc2)c(Cl)c1 [TCPOBOP, 1,4-bis[2-(3,5-dichloropyridyloxy)]benzene]	–	–	–	–	–	–	–	–	Rat CAR activity [7]: inactive toward rat CAR
Clc1ccc(-c2nc3sccn3c2C=NOCc2ccc(Cl)c(Cl)c2)cc1 [CITCO, 6-(4-chlorophenyl)imidazo[2,1-b][1,3]thiazole-5-carbaldehyde O-(3,4-dichlorobenzyl)oxime]	–	–	–	–	–	–	–	–	Rat CAR activity [7]: inactive toward rat CAR
CC(C)=CC1C(C(=O)OCc2cccc(Oc3ccccc3)c2)C1(C)C (stereo not drawn) [phenothrin]	- ^c (No effect (REC20 > 30 μM))	- ^c (No effect (REC20 > 30 μM))	3.89 ± 1.03 µM	- ^c (No effect (REC20 > 30 μM))	–	to the control level; also recorded: significantly decreased	relatively weak activities	showed CAR inverse agonistic activity	–
OCc1cccc(Oc2ccccc2)c1 [PBAlc, 3-phenoxybenzyl alcohol]	- ^c (No effect (REC20 > 30 μM))	- ^c (No effect (REC20 > 30 μM))	- ^c (No effect (REC20 > 30 μM))	- ^c (No effect (REC20 > 30 μM))	did not show CAR agonistic or inverse agonistic activity	–	weak PXR agonistic activity	did not show CAR agonistic or inverse agonistic activity	–
O=C(O)c1cccc(Oc2ccccc2)c1 [PBAcid, 3-phenoxybenzoic acid]	- ^c (No effect (REC20 > 30 μM))	26.8 µM and 26.8 ± 21.3 µM	- ^c (No effect (REC20 > 30 μM))	- ^c (No effect (REC20 > 30 μM))	did not show CAR agonistic or inverse agonistic activity	–	inactive	did not show CAR agonistic or inverse agonistic activity	PPARα agonistic activity (in words) [2]: dose-dependent agonistic activity; also recorded: more active PPARα agonists than the parent compounds
CC1(C)[C@H](C(=O)O[C@H](C#N)c2cccc(Oc3ccccc3)c2)[C@@H]1C=C(Br)Br [deltamethrin]	–	- ^c (No effect (REC20 > 30 μM))	0.156 ± 0.0216 µM	–	–	decreased	–	–	–
